Laboratory results from ChEMBL document CHEMBL1155744, “Cytotoxic dolabellane diterpenes from the Formosan soft coral Clavularia inflata” (2001).
≈ marks a conversion by molar mass, not a printed value.

What was measured:
Type in all cases: functional
Details in all cases: read-out: ED50 (the source's name)
HT-29 = assay: Cytotoxicity against human HT-29 cells
How it was run: (§1)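 Cell lines were obtained from the American Type Culture Collection. Cytotoxicity was tested in vitro, and values are reported as ED50 in µg/mL.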

A549 = assay: Cytotoxicity against human A549 cells; how it was run: as §1
P388 = assay: Cytotoxicity against mouse P388 cells
How it was run: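 Mouse lymphocytic leukemia P-388 cells were supplied by the Pezzuto laboratory at the University of Illinois at Chicago. Cytotoxicity was tested in vitro, and values are reported as ED50 in µg/mL.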

C=C1CC[C@@H](OO)C(=C)CCC2=C(C(C)C)C(=O)C[C@@]2(C)CC1=O (relative stereo)
EC50 (HT-29): 0.31 µg/mL (≈ 0.932 µM)
EC50 (A549): 0.57 µg/mL (≈ 1.71 µM)
EC50 (P388): 0.052 µg/mL (≈ 0.156 µM)

C=C1CC/C=C(\C)CCC2=C(C(C)C)C(=O)C[C@@]2(C)C[C@H]1O (relative stereo)
EC50 (HT-29): 9.19 µg/mL (≈ 30.4 µM)
EC50 (A549): 8.1 µg/mL (≈ 26.8 µM)
EC50 (P388): 3.82 µg/mL (≈ 12.6 µM)

C=C1CC/C=C(\C)C/C=C2/[C@@H](C(C)C)C(=O)C[C@]2(C)CC1=O (relative stereo)
EC50 (HT-29): 27.3 µg/mL (≈ 90.9 µM)
EC50 (A549): > 50 µg/mL
EC50 (P388): 2.6 µg/mL (≈ 8.65 µM)

C=C1CC/C=C(\C)C[C@H]2O[C@@]23[C@@H](C(C)C)C(=O)C[C@]3(C)CC1=O (relative stereo)
EC50 (HT-29): 6.39 µg/mL (≈ 20.2 µM)
EC50 (A549): 7.74 µg/mL (≈ 24.5 µM)
EC50 (P388): 3.83 µg/mL (≈ 12.1 µM)

C=C1CC[C@H]2O[C@@]2(C)C/C=C2/[C@@H](C(C)C)C(=O)C[C@]2(C)CC1=O (relative stereo)
EC50 (HT-29): 7.84 µg/mL (≈ 24.8 µM)
EC50 (A549): 8.56 µg/mL (≈ 27.1 µM)
EC50 (P388): 2.48 µg/mL (≈ 7.84 µM)

C=C1CC/C=C(\C)CCC2=C(C(C)C)C(=O)C[C@@]2(C)CC1=O
EC50 (HT-29): > 50 µg/mL
EC50 (A549): > 50 µg/mL
EC50 (P388): 3.89 µg/mL (≈ 12.9 µM)
